Rows were chosen to be rich in hits. Some 7.2% of all compounds tested hit in one or more screens of this group.
HEK293 NFkB inh: inhibitors of the PMA/ionomycin-induced NF-kB reporter in HEK293 cells; HEK-293 NF-kB luciferase reporter, luminescence; inhibition, % at 3 µM; 62,000 compounds, 0.21% hits; AID 465;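 active = inhibition above the mean of all tested compounds plus 3 SD, cut at about 40% in these data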;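 also: 0% = stimulated DMSO wells and 100% = 10 µM reference inhibitor 5653914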
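Timing: 1 h pretreatment, 16 h stimulation, 37 °C; system: HEK-293 cells with stable firefly luciferase reporter driven by four HIV NF-kB elements; doses: 3 µM once, 0.30% DMSO; measured by: luciferase luminescence; control set: DMSO and 10 µM reference inhibitor; repeats: single test; reagent: PMA plus ionomycin mix as NF-kB-activating stimulus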
DAT uptake mod: changed human dopamine transporter uptake under cocaine IC80; Q01959; LLC-PK1 hDAT cells, [14C]-dopamine uptake with cocaine IC80; actives deviate in either direction; B-score at 10 µM; 110,000 compounds, 1.3% hits; AID 449768;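 active = Z score or B-score, a plate-position-corrected score, falls beyond the plate's 99.7% confidence bounds, in either direction; inactive = both scores lie inside the 99.7% bounds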;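 also: scored against the spread of the other compound wells on the same plate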
BAP1 block: human BAP1 deubiquitinase inhibition; 72,000 compounds, 0.48% hits; recombinant BAP1, Ub-AMC hydrolysis fluorescence kinetic; active compounds read low; AID 436; Q92560; calls only at 20 µM;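 active = activity remaining at or below 50% of control, provided the compound also passes the data quality filters; inactive = the rest, including low values that fail the filters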;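 also: 100% = DMSO wells rate and 0% = substrate alone blank rate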
Target sequence (Q92560 whole entry, looked up): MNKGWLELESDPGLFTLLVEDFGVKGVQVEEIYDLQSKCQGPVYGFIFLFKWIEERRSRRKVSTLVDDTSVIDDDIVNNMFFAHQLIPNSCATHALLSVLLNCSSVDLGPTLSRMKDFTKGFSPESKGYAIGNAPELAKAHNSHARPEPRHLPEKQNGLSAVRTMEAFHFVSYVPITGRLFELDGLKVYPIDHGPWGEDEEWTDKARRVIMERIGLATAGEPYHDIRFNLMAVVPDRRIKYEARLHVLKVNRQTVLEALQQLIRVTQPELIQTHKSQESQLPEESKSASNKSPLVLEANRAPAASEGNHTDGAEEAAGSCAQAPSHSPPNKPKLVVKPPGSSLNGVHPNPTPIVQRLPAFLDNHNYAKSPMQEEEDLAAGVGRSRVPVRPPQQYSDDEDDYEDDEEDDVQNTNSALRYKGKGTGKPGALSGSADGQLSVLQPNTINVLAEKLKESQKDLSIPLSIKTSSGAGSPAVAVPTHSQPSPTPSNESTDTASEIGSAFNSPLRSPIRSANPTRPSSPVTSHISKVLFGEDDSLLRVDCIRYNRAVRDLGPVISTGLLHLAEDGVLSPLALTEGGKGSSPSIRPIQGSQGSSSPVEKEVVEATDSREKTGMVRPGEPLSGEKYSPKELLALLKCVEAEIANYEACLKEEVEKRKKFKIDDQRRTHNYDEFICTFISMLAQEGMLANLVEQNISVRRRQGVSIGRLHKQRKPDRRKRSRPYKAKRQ
M1 antagonist: antagonists of rat M1 muscarinic receptor; P08482; CHO-M1 cells, Fluo-4 calcium, ACh EC80 antagonist mode; active compounds read low; B-score at 10 µM; 64,000 compounds, 3.4% hits; AID 628;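 active = calcium fluorescence response, raw or row-and-column corrected B-score, differing from the plate sample mean either way at a set confidence level, mostly lower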
D1 allo mod: allosteric modulators of human D1 dopamine receptor | HEK293 D1, CRE-luciferase, dopamine EC30 potentiation; actives deviate in either direction | P21728 | AID 641 | B-score at 10 µM | 58,000 compounds, 5.9% hits;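 active = luminescence count or its row- and column-corrected plate score outside the 99.7% band of the plate's sample wells, on either side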
M1 ag: activates the M1 muscarinic receptor | CHO-M1 cells, Fluo-4 calcium fluorescence, agonist mode; active compounds read high | B-score at 10 µM | 64,000 compounds, 3% hits;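 active = fluorescence rise, raw or as B-score row- and column-corrected plate score, outside the 99.7% band of its plate's samples, either direction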
D1 mod confirm: confirmation of human D1 dopamine receptor allosteric modulators; luminescence at 10 µM; shares compounds with D1 allo mod; HEK293 D1 CRE-luciferase, dopamine EC30 potentiation; active compounds read high; 2,200 compounds, 88% hits;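 active = luminescence in either of two replicates above the same-plate mean plus 3 SD of the low-dose dopamine control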
D1 ag no DA: activates D1 CRE-luciferase signal without dopamine present; shares compounds with D1 allo mod; HEK293 D1 CRE-luciferase, luminescence, no dopamine; active compounds read high; luminescence at 10 µM; 1,900 compounds, 0.8% hits; in the data active = luminescence above about 3900
Isoprot counter: alters isoproterenol CRE-luciferase response in HEK293 cells | shares compounds with D1 allo mod | HEK293 D1 CRE-luciferase, isoproterenol EC30 counter-screen | calls only at 10 µM | 2,200 compounds, 63% hits | AID 647;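 active = luminescence in either replicate above plate mean of wells with a partly effective reference agonist dose plus 3 SD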;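 also: isoproterenol raises cAMP through native beta-adrenoceptor Gs so signal bypasses D1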
The depositor's hits bear a star; i = inactive; nt = not tested or not shown; + = active, no number.

SMILES | HEK293 NFkB inh | DAT uptake mod | BAP1 block | M1 antagonist | D1 allo mod | M1 ag | D1 mod confirm | D1 ag no DA | Isoprot counter
Cc1cccc(CC(C(=O)O)C(C)C(=O)O)c1 (centres undefined) | nt | nt | i | nt | nt | nt | nt | nt | nt
CCNc1nc(NC(C)C)nc(N(C#N)CCOc2ccccc2)n1 | nt | -0.36 | nt | nt | nt | nt | nt | nt | nt
CCOC(=O)c1ccccc1-n1c(C)cc(C2N=C(N)Nc3nc4ccccc4n32)c1C (centres undefined) | nt | 1.2 | nt | nt | nt | nt | nt | nt | nt
CCOc1ccccc1C(=O)N1CCN(c2cccc(Cl)c2)CC1 | 40* | -1.5 | i | -0.16 | 5.6* | -0.25 | 10528* | 2016 | +
Cc1ccc(C)c(NC(=O)C(C)(C)C)c1 | nt | nt | i | nt | nt | nt | nt | nt | nt
COc1ccc(Nc2nc(N)nc(C(F)(F)F)n2)c(OC)c1 | 1 | -0.17 | i | 0.17 | 4.2* | 0.96 | 11048* | 1732 | +
COCCn1c(SCC(=O)Nc2sc(C)c(C)c2C#N)nnc1C(C)C | 0 | 1.1 | i | -0.23 | 0.66 | 0.9 | nt | nt | nt
COc1ccccc1CNC(=O)c1oc2ccc(S(=O)(=O)N3CCCC3)cc2c1C | 16 | 0.86 | i | -1.6 | 30* | -0.16 | 19660* | 1724 | +
CCN(CC(=O)Nc1ccc2c(c1)OCCO2)C(=O)c1cccc(S(=O)(=O)N2CCOCC2)c1 | 16 | 0.82 | i | 0.22 | 3* | -0.12 | 5360 | nt | i
CCn1c(=O)c2cc(S(=O)(=O)NC3CCCCC3)ccc2n(CC)c1=O | 8 | -1.1 | i | 0.03 | 4.2* | 0.47 | 6924* | 1232 | i
Cc1noc(NS(=O)(=O)c2ccc(NC(=O)c3cnc4scc(C)n4c3=O)cc2)c1C | 18 | -0.059 | i | 0.39 | 2.1 | 0.38 | nt | nt | nt
NC1=NC(c2ccc(Br)cc2)n2c(nc3ccccc32)N1 (centres undefined) | 11 | -1.1 | i | -0.55 | 10* | 2.1 | 11596* | 1556 | i
COc1ccc(C2CC(c3cccs3)=NN2C(=O)CSc2nc3c(cnn3-c3ccccc3)c(=O)[nH]2)cc1 (centres undefined) | nt | 1.2 | nt | nt | nt | nt | nt | nt | nt
CCOc1cc(C2CC(=O)Nc3cc(C)c(C)cc32)ccc1O (centres undefined) | 14 | 0.16 | i | 0.017 | 21* | -0.61 | 17484* | nt | +
Cc1nc(CSc2nc3[nH]ncc3c(=O)n2-c2ccccc2)cs1 | 16 | 0.058 | i | 0.36 | 4.6* | 0.11 | 12732* | 1692 | +
Cc1cccc(C(=O)N=c2c(C#N)cc3c(=O)n4cccc(C)c4nc3n2Cc2ccco2)c1 | nt | 0.34 | nt | nt | nt | nt | nt | nt | nt
Cc1cc2c(cc(C(=O)OCC(=O)NCc3cccs3)n2C(C)C)o1 | 33 | -0.38 | i | 0.059 | 11* | 0.88 | 7700* | 1632 | +
COCCCNS(=O)(=O)c1ccc2c(c1)CCN2C(C)=O | 14 | 1.2 | i | -0.36 | -0.17 | -0.85 | nt | nt | nt
Cc1nc(N2CCC(C(N)=O)CC2)c2nnn(Cc3ccccc3)c2n1 | 12 | -0.12 | i | 0.21 | 3.2* | 0.00021 | 6740* | 1504 | i
Cn1c(=O)[nH]c(=O)c2c1nc(SCC(O)CO)n2CC(N)=O (centres undefined) | nt | nt | i | nt | nt | nt | nt | nt | nt
Cc1nc(N2CCCCC2)c2sc(=S)n(C)c2n1 | 11 | -0.93 | i | 0.41 | 8.2* | 0.53 | 12412* | 27240* | +
COc1ccc(-c2nnc3sc(C4CCCCC4)nn23)cc1OC | 5 | 1.6 | i | 0.23 | 15* | 0.38 | 20172* | nt | +
COc1ccc(NS(=O)(=O)c2cccc(-c3nnc4n3CCCCC4)c2)cc1 | 11 | 0.28 | nt | 0.83 | nt | 2.2 | nt | nt | nt
O=C(Nc1ccccc1)N(Cc1ccc2c(c1)OCO2)Cc1nc2ccccc2c(=O)[nH]1 | 4 | 1 | i | -0.0029 | 0.51 | 0.53 | nt | nt | nt
CCOC(=O)Cc1nnc(NC(=O)c2ccccc2OCC)s1 | nt | 1.8 | i | 0.43 | 2.7* | -2.7 | 8096* | 1648 | +
SMILES | HEK293 NFkB inh | DAT uptake mod | BAP1 block | M1 antagonist | D1 allo mod | M1 ag | D1 mod confirm | D1 ag no DA | Isoprot counter
CCOc1ccc2[nH]c(=O)c(CN(Cc3cccnc3)C(=O)Nc3ccccc3OC)cc2c1 | 0 | -0.033 | nt | 0.024 | 0.56 | -0.36 | nt | nt | nt
O=C(Nc1nnc(-c2ccc([N+](=O)[O-])cc2)s1)c1ccccc1Cl | nt | nt | i | nt | nt | nt | nt | nt | nt
CC(=O)NC1Sc2ccccc2N=C1c1ccccc1 (centres undefined) | -12 | 0.47 | i | 0.69 | 6.1* | 0.74 | 7472* | nt | i
COc1cc(OC)c(C2SCCN2C(=O)c2cc3ccccc3oc2=O)cc1OC (centres undefined) | nt | nt | i | nt | nt | nt | nt | nt | nt
CC1(C)CC(=O)C2=C(C1)OC(N)=C(C#N)C2c1cccc(OC(=O)c2ccco2)c1 (centres undefined) | 10 | -0.0094 | i | 0.51 | 6.3* | -0.066 | 5824* | 1580 | i
Cc1ccc(NC2=C(N3CCCCC3)C(=O)c3ccccc3C2=O)cc1 | nt | 0.49 | nt | nt | nt | nt | nt | nt | nt
CCOc1cc(C)nc(NCc2ccccc2)n1 | nt | 0.67 | nt | nt | nt | nt | nt | nt | nt
O=S(=O)(c1ccccc1C(F)(F)F)N1CCOCC1 | 10 | -0.0052 | i | 0.21 | 4.9* | -0.44 | 4520 | 1508 | i
COc1ccc(C2=NOC(C(=O)NC3CCCCC3)C2)cc1OC (centres undefined) | 12 | -0.11 | i | -0.13 | 4.6* | -0.27 | 14608* | 1788 | i
Oc1ccc(Nc2nc(-c3ccc4ccccc4c3)cs2)cc1 | nt | 0.74 | nt | nt | nt | nt | nt | nt | nt
CCCCOC(=O)C1=C(C)NC(=O)NC1c1cccc(F)c1 (centres undefined) | nt | nt | i | nt | nt | nt | nt | nt | nt
COCCNC(=O)c1cc(-c2ccc(OC)c(OC)c2)on1 | 0 | 0.24 | i | 0.27 | 15* | 0.95 | 15388* | 1528 | +
CCCOc1cccc(C(=O)Nc2cccc(-c3nc4ccc(C)cc4o3)c2)c1 | nt | nt | i | nt | nt | nt | nt | nt | nt
Cc1ccc(NC(=O)c2cccc(OCc3c(C)noc3C)c2)c(C)c1 | 21 | -0.0029 | i | -0.43 | 4.6* | -0.012 | 5064 | 1592 | i
COC(=O)C1=C(NC(=O)c2ccc(C(C)(C)C)cc2)CCS1 | nt | nt | i | nt | nt | nt | nt | nt | nt
c1ccc2c(c1)CCCN2c1nc2ccccc2n2cnnc12 | 12 | 0.019 | i | 0.085 | 7* | -0.93 | 9840* | 1760 | i
Brc1ccc2oc3c(N4CCOCC4)ncnc3c2c1 | 24 | -0.5 | i | -0.23 | 5.1* | 2.1 | 8996* | 1872 | +
COCCn1c(=O)c2c3c(sc2n(CC(N)=O)c1=O)CCCC3 | 18 | nt | i | -0.5 | 0.3 | -0.016 | nt | nt | nt
